# In ChEMBL document CHEMBL1121739, “Inhibition of human acrosin by monosaccharides and related compounds: structure-activity relationships” (J Med Chem, 1981):
# How the values were obtained:
# [1] = molecular target: Acrosin (Homo sapiens) (UniProt P10323); assay: Compound was tested for inhibition of Human acrosin by aldoses
# Method in brief: (§1)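 Homologous aldoses or ketoses of different carbon chain lengths were each tested at 100 mM against purified human α-acrosin. The enzyme was preincubated with sugar for 5 min at ambient temperature, pH 7.5, with 3×10^-4 M BAPA as substrate and hydrolysis read spectrophotometrically at 253 nm. Results are % inhibition of control activity, as mean ± SE with n given.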
# [2] = molecular target: Acrosin (Homo sapiens) (UniProt P10323); assay: Compound was tested for inhibition of Human acrosin by phosphorylated monosaccharides; design: concentration or dose not given beside the values; details: concentration not given here
# Method in brief: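 Phosphorylated sugars, as barium salts in the D configuration, were tested at 100 mM, limited by solubility; the parent sugars were also run at 100 mM. Each was preincubated 5 min with purified human α-acrosin before adding BAEE or BAPA. The spectrophotometric 253 nm assay measured % inhibition relative to a no-inhibitor control.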
# [3] = molecular target: Acrosin (Homo sapiens) (UniProt P10323); assay: Compound was tested for inhibition of Human acrosin by ketohexoses; details: concentration not given here
# Method in brief: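 Purified human α-acrosin from acetic acid extracts of frozen sperm, run through Sephadex G-150 and CM-cellulose. Sugars at 200 mM were preincubated with the enzyme for 5 min at ambient temperature in 50 mM sodium phosphate, pH 7.5. Reaction started with 5×10^-5 M BAEE or 3×10^-4 M BAPA; hydrolysis followed at 253 nm. Percent inhibition versus inhibitor-free control, mean ± SE of 3–6 determinations.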
# [4] = molecular target: Acrosin (Homo sapiens) (UniProt P10323); assay: Compound was tested for inhibition of Human acrosin by ketoses; details: concentration not given here; method in brief: as §1
# [5] = molecular target: Acrosin (Homo sapiens) (UniProt P10323); assay: Compound was tested for inhibition of Human acrosin by aldopentoses; design: concentration or dose not given beside the values; details: concentration not given here
# Method in brief: (§2)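 Purified human α-acrosin (acetic acid extract of frozen sperm, then Sephadex G-150 and CM-cellulose). Sugar at 200 mM was preincubated with enzyme for 5 min at ambient temperature in 50 mM sodium phosphate, pH 7.5. The reaction was started with 5×10^-5 M BAEE or 3×10^-4 M BAPA and followed at 253 nm. Results are % inhibition of the no-inhibitor control rate, as mean ± SE.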
# [6] = molecular target: Acrosin (Homo sapiens) (UniProt P10323); assay: Compound was tested for inhibition of Human acrosin by aldohexoses; design: concentration or dose not given beside the values; details: concentration not given here; method in brief: as §2
# [7] = molecular target: Acrosin (Homo sapiens) (UniProt P10323); assay: Compound was tested for inhibition of Human acrosin by polyols; details: concentration not given here
# Sequence of Acrosin (Homo sapiens) (P10323 20-42 limits assumed): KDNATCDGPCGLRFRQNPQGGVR
# Sequence of Acrosin (Homo sapiens) (P10323 43-343 limits assumed): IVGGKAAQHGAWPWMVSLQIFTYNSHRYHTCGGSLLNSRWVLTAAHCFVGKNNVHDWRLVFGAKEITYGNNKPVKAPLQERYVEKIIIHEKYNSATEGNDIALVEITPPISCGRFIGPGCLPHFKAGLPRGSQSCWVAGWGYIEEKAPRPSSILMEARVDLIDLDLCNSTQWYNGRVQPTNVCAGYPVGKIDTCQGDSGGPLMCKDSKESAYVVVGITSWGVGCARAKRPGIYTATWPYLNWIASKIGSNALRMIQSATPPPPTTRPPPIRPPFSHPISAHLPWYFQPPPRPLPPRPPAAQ
structure (smiles),measurement,setting,value
O=CC(O)C(O)CO (centres undefined),inhibition,[1],40%
O=C(CO)[C@@H](O)[C@H](O)[C@H](O)CO,inhibition,[2],46%
same,inhibition,[3],66%
same,inhibition,[4],47%
O[C@@H]1[C@H](O)[C@@H](O)OC[C@H]1O (stereo in doubt; form 1),inhibition,[5],50%
OC[C@H]1OC(O)[C@H](O)[C@@H](O)[C@@H]1O (some centres undefined),inhibition,[6],28%
O=P(O)(O)OC[C@H]1OC(O)(COP(=O)(O)O)[C@@H](O)[C@@H]1O (some centres undefined),inhibition,[2],18%
OC1OC[C@H](O)[C@H](O)[C@H]1O (some centres undefined),inhibition,[5],65%
O=P(O)(O)OC[C@H]1O[C@](O)(CO)[C@@H](O)[C@@H]1O,inhibition,[2],7%
same,inhibition,[3],32%
OC[C@H]1O[C@@H](O)[C@H](O)[C@@H](O)[C@H]1O (stereo in doubt; form 2),inhibition,[6],12%
O[C@H]1[C@H](O)[C@@H](O)[C@H](O)[C@@H](O)[C@H]1O,inhibition,[7],30%
OC[C@H]1OC(O)[C@@H](O)[C@@H](O)[C@@H]1O (some centres undefined),inhibition,[1],48%
same,inhibition,[6],60%
OC[C@H]1O[C@@H](O)[C@H](O)[C@@H](O)[C@H]1O (stereo in doubt; form 1),inhibition,[6],34%
O=C(CO)CO,inhibition,[4],15%
OCC1(O)OCC(O)C(O)C1O (centres undefined),inhibition,[3],58%
OC[C@H]1OC(O)[C@H](O)[C@H](O)[C@H]1O (some centres undefined),inhibition,[6],0%
O=P(O)(O)OC[C@@]1(O)O[C@H](CO)[C@@H](O)[C@@H]1O,inhibition,[2],9%
O=C(CO)C(O)C(O)C(O)CO (centres undefined),inhibition,[3],18%
OCC(O)CO,inhibition,[7],28%
OC[C@@H]1OC(O)[C@@H](O)[C@H](O)[C@H]1O (some centres undefined),inhibition,[6],0%
O=P(O)(O)OC1O[C@H](CO)[C@H](O)[C@H](O)[C@H]1O (some centres undefined),inhibition,[2],3%
OC[C@@H](O)[C@@H](O)[C@H](O)[C@@H](O)CO,inhibition,[7],38%
O[C@@H]1[C@H](O)[C@@H](O)OC[C@H]1O (stereo in doubt; form 2),inhibition,[5],35%
O=P(O)(O)OC[C@H]1O[C@H](O)[C@H](O)[C@@H]1O,inhibition,[2],15%
OC[C@H]1OC(O)(CO)[C@@H](O)[C@@H](O)[C@@H]1O (some centres undefined),inhibition,[4],41%
C[C@H](O)[C@@H](O)[C@@H](O)[C@H](O)C=O,inhibition,[6],20%
O=C[C@H](O)[C@@H](O)[C@H](O)CO,inhibition,[5],37%
OC[C@H]1O[C@H](O)[C@H](O)[C@@H]1O,inhibition,[2],45%
same,inhibition,[5],65%
O=P(O)(O)OC[C@H]1OC(O)[C@H](O)[C@@H](O)[C@H]1O (some centres undefined),inhibition,[2],10%
OC[C@@H](O)[C@@H](O)[C@H](O)[C@H](O)CO,inhibition,[7],29%
OC1OC[C@@H](O)[C@@H](O)[C@@H]1O (some centres undefined),inhibition,[5],50%
same,inhibition,[1],36%
O=C[C@H](O)[C@@H](O)[C@@H](O)[C@H](O)CO,inhibition,[2],0%
O=C(CO)C(O)C(O)CO (centres undefined),inhibition,[4],38%
OC1OC[C@H](O)[C@@H](O)[C@@H]1O (some centres undefined),inhibition,[5],40%
C[C@H]1OC(O)[C@H](O)[C@@H](O)[C@H]1O (some centres undefined),inhibition,[6],62%
